Data: article PMC8131326 (The Journal of Biological Chemistry, 2021)

Key:
human Kv1.1 = test: Whole-cell patch clamp, HEK 293T cells expressing Kv1.1; type: cell-based; conditions: 0.2 mM TEA; n = 5
How it was run: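 HEK 293T cells carrying plasmids for human Kv1.1 plus EGFP. Whole-cell patch clamp at room temperature after holding at −70 mV for 4 min, filtered at 2 kHz and digitized at 20 kHz. Currents elicited by a +10 mV depolarization were compared before and after application of the test agent.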

[1] = system: Kv current of LPS-activated Raw 264.7 cells; test: Kv currents of LPS-activated Raw 264.7 macrophages; type: cell-based, murine
How it was run: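 Raw 264.7 cells in DMEM/10% FBS at 37 °C, 5% CO2, LPS-activated. Whole-cell patch clamp at room temperature, held at −70 mV for 4 min to equilibrate, filtered at 2 kHz and digitized at 20 kHz, 80% series-resistance compensation. Currents compared before and after test compound or 100 nM MgTx, with amplitude taken at +40 mV. I–V curves used 150-ms steps from −50 to +40 mV, 10 mV increments, 2 s intervals. Mean ± SEM, at least four experiments.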

[2] = system: Kv1.3 expression in Raw 264.7 cells; test: Kv1.3 channel mRNA and protein expression in LPS-activated Raw 264.7 cells; type: cell-based, murine; conditions: 3 μM FS48, 100 nM MgTx, 100 ng/ml LPS
How it was run: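 Raw 264.7 cells activated with 100 ng/ml LPS and exposed to test compound (3 μM) or MgTx (100 nM) for 24 h. Kv1.3 mRNA: Trizol RNA extraction, SYBR qRT-PCR (95 °C 5 min; 40 cycles of 95 °C 15 s / 60 °C 45 s), normalized to GAPDH by 2−ΔΔCT, in triplicate. Kv1.3 protein: western blot with primary antibody 1:2000 overnight at 4 °C, HRP chemiluminescence, densitometry against GAPDH, in triplicate.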

[3] = system: NO production in Raw 264.7 cells; test: LPS-induced NO production and iNOS mRNA in Raw 264.7 cells; type: cell-based, murine; conditions: 100 ng/ml LPS
How it was run: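 Nitrite: 5 × 10^4 Raw 264.7 cells/well grown overnight, then given test compound (0.1–10 μM) plus 100 ng/ml LPS (E. coli O55:B5) for 24 h; supernatant assayed by Griess reagent at 540 nm. MgTx 100 nM served as positive control; cells without compound and/or LPS as negative controls; repeated four times. iNOS mRNA: 3 μM compound plus LPS for 8 h, SYBR qRT-PCR normalized to GAPDH (2−ΔΔCT), fold change versus untreated, in triplicate.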

[4] = system: carrageenan-induced paw edema in mice; test: Carrageenan-induced paw edema assay; type: in vivo, Kunming mice; conditions: FS48 1.5 mg/kg
How it was run: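 Male and female Kunming mice, randomized into four groups of six. Test compound (1.5 mg/kg), saline or aspirin (5 mg/kg) given i.p. 1 h before intraplantar 1% carrageenan in saline (50 μl) into the right hind paw. Paw volume to the ankle measured by plethysmometer before injection and at 2–24 h; swelling taken as Δvolume. In a second set, paws were excised at 4 h for histology, cytokine and MPO assays. Mean ± SEM, n = 6.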

Compound: CC[N+](CC)(CC)CC [TEA, tetraethylammonium]
- reduction of Kv1.1 current by TEA (human Kv1.1): 31.81 ± 1.98%

Compound: MgTx: a highly specific Kv1.3 blocker, positive control (UniProtKB P40755) (TIINVKCTSPKQCLPPCKAQFGQSAGAKCMNGKCKCYPH; UniProt P40755 1-39, looked up)
- Kv currents at all test voltages (−50 to +40 mV) ([1]; 1 μM FS48 or 100 nM MgTx, LPS-activated Raw 264.7 cells, n = 4): reduced markedly
- reduction of amplitude of Kv current of LPS-activated macrophages ([1]; at +40 mV, 100 nM MgTx, 10 μM FS48): 59.45 ± 2.79%
- Kv1.3 mRNA expression induced by LPS ([2]; real-time PCR): greatly reduced
- decrease of Kv1.3 protein expression induced by LPS ([2]; 24 h, western blot normalized to GAPDH): 76.15 ± 13.81%
- inhibition of LPS-induced nitrite production ([3]; 10 μM FS48, 100 nM MgTx, 24 h, Griess reagent): about 37.65%
- LPS-induced increase of mRNA level of iNOS ([3]; exposure for 8 h, 3 μM FS48, qRT-PCR): evidently inhibited
- effect on the second phase of carrageenan-induced paw edema ([4]; MgTx 0.4179 mg/kg, intraperitoneally 1 h before carrageenan): remarkable anti-inflammatory effects

Compound: CC(=O)Oc1ccccc1C(=O)O [aspirin]
- carrageenan-induced secretion of IL-1β, IL-6, and TNF-α in paw tissues ([4]; aspirin 5 mg/kg i.p., 4 h after carrageenan): diminished
- leukocyte infiltration in paw (histological analysis) ([4]; aspirin 5 mg/kg i.p., 4 h after carrageenan, HE stain): obviously reduced
- suppression of hind paw edema at 4 h versus model group ([4]; aspirin 5 mg/kg, intraperitoneally 1 h before carrageenan (1%, 50 μl), 4 h, n = 6): approximately 44.79%
